# Active and inactive are the calls of the source. No cut-off for these calls is given here.
# Columns and labels:
# [1] = tested on: OC2; experiment: Activation of phospholipase A2/C in human OC2 cells assessed as increase in intracellular calcium level at 1 uM; format: cell-based
# Procedure, shortened: (§1)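 OC2 cells trypsinized (10^6/mL), recovered 1 h in culture medium, loaded with 2 µM fura-2/AM for 30 min at 25 °C, washed and resuspended in Ca2+-containing buffer pH 7.4 (NaCl 140, KCl 5, MgCl2 1, CaCl2 2, HEPES 5, glucose 5 mM). 0.5 million cells/mL stirred at 25 °C. Ratio of 340/380 nm excitation read at 510 nm emission every 1 s. Calibrated with Triton X-100 and EGTA, Kd 155 nM.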
# [2] = (§2) Cytotoxicity in human OC2 cells assessed as decrease in cell viability after 24 hrs by crystal violate assay; format: functional, cell-based; details: OC2, 24 h
# Procedure, shortened: (§3)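 OC2 cells in RPMI with 10% heat-inactivated FCS at 37 °C, 5% CO2. Plated at 1 × 10^4 per well and grown overnight. At about 70% confluence, medium replaced with compound at 0-100 µM from a DMSO stock (final DMSO <0.5%, DMSO as control) for 24 h. Cell number by crystal violet elution, expressed as percent of control. n=5.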
# [3] = tested on: OC2; experiment: Activation of phospholipase A2/C in human OC2 cells assessed as decrease in intracellular calcium release at 100 uM in presence of Calcium entry blocker La3+; format: cell-based; procedure, shortened: as §1
# [4] = tested on: OC2; experiment: Activation of phospholipase A2/C in human OC2 cells assessed as increase in intracellular calcium level at 100 uM in presence of PKA inhibitor H89; format: cell-based; procedure, shortened: as §1
# [5] = tested on: OC2; experiment: Activation of phospholipase A2/C in human OC2 cells assessed as increase in intracellular calcium level at 100 uM in presence of thapsigargin; format: cell-based
# [6] = tested on: OC2; experiment: Activation of phospholipase A2/C in human OC2 cells assessed as increase in intracellular calcium level in presence of phospholipase-A2 inhibitor aristolochc acid; format: cell-based; procedure, shortened: as §1
# [7] = tested on: OC2; experiment: as §2; format: functional, cell-based; procedure, shortened: as §3
# [8] = tested on: OC2; experiment: Activation of phospholipase A2/C in human OC2 cells assessed as increase in intracellular calcium level at 0.1 uM; format: cell-based; procedure, shortened: as §1
# [9] = tested on: OC2; experiment: Activation of phospholipase A2/C in human OC2 cells assessed as increase in intracellular calcium level at 100 uM in presence of PKC inhibitor GF109203X; format: cell-based; procedure, shortened: as §1
# [10] = tested on: OC2; experiment: Activation of phospholipase A2/C in human OC2 cells assessed as increase in intracellular calcium level at 100 uM in presence of protein kinase C activator PMA
# [11] = tested on: OC2; experiment: Activation of phospholipase A2/C in human OC2 cells assessed as increase in intracellular calcium level at 100 uM pretreated with phospholipase C inhibitor […] and ATP; format: cell-based
# [12] = tested on: OC2; experiment: Activation of calcium channel in human OC2 cells assessed as increase in intracellular calcium […] in presence of La3+; format: cell-based; procedure, shortened: as §1
# [13] = tested on: OC2; experiment: Activation of phospholipase A2/C in human OC2 cells assessed as increase in intracellular calcium level at 100 uM; format: cell-based; procedure, shortened: as §1
compound,measurement,setting,value
COC(=O)C1=C(C)NC(C)=C(C(=O)OC)C1c1ccccc1[N+](=O)[O-],Activity,[1],inactive
COC(=O)C1=C(C)NC(C)=C(C(=O)OCCN(C)Cc2ccccc2)C1c1cccc([N+](=O)[O-])c1 (configuration not stated),Activity,[1],inactive
COc1ccc(CCN(C)CCCC(C#N)(c2ccc(OC)c(OC)c2)C(C)C)cc1OC (configuration not stated),Activity,[1],inactive
COc1ccc([C@@H]2Sc3ccccc3N(CCN(C)C)C(=O)[C@@H]2OC(C)=O)cc1,Activity,[1],inactive
CCCCC[C@H](O)CC(=O)CCc1ccc(O)c(OC)c1 [GINGEROL],IC50,[2],74.2 µM
CCCCC/C=C/C(=O)CCc1ccc(O)c(OC)c1 [SHOGAOL],Activity,[3],inactive
same,Activity,[4],Active
same,Activity,[5],inactive
same,Activity,[6],inactive
same,Activity,[7],Dose-dependent effect
same,IC50,[2],15.6 µM
same,Activity,[8],inactive
same,Activity,[9],Active
same,Activity,[10],Active
same,Activity,[11],inactive
same,Activity,[12],inactive
same,Activity,[13],68%

# From ChEMBL document CHEMBL1212891, “Effect of [6]-shogaol on cytosolic Ca2+ levels and proliferation in human oral cancer cells (OC2)” (J Nat Prod, 2010)
